The text below walks through data of paper PMC7992179 (ACS Omega, 2021).

The subject of one data set is PTZ-induced convulsions. The data set can be described thus: PTZ-induced convulsions in mice. In kind it is in vivo. The conditions noted are these: for average duration of seizure / latency time / seizure score / mortality: 5 mg/kg i.p., PTZ 70 mg/kg i.p., n = 10; for average duration of seizure / latency time / seizure score: mean ± SEM; for enhancement of latency time of PTZ-induced seizures compared with the standard LTG drug: 5 mg/kg, vs LTG. In a few lines:
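Overnight-fasted albino mice (n = 10 per group) received test compound at 5 mg/kg i.p., suspended in carboxymethylcellulose and sonicated. Controls were vehicle, PTZ alone and lamotrigine (dose-finding at 1–5 mg/kg). Clonic seizures were induced with PTZ 70 mg/kg i.p. Recorded: latency, convulsion duration, number of convulsions, protection, and a 0–6 seizure score (6 = death). Mean ± SEM; one-way ANOVA with Dunnett's test versus the PTZ group.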

The subject of data set [1] is motor coordination on rotating rod. The data set can be described thus: Neurotoxicity / minimal motor impairment, rotating rod. Type of data set: in vivo. The conditions noted are these: rod observed 5 min, mean ± SEM, 10 mice. In a few lines:
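White albino mice of either sex, 8–10 weeks, 25–35 g, were trained on a rotating rod (2.5 cm diameter, 25 cm high). After i.p. dosing (10, 30 or 50 mg/kg), motor coordination was scored over 5 min at 30 min and 4 h. Neurotoxicity meant failure to stay on the rod for 1 min. 10 mice per group; mean ± SEM.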

The subject of another data set is MCF-7 cell line. As to the kind of experiment: MTT cytotoxicity assay in MCF-7 cells. In kind it is cell-based, human. The conditions noted are these: 48 h, MTT; for IC50 ± SD: MCF-7, 1–30 μM; for % inhibition/stimulation: conc. 30 μM. In a few lines:
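MCF-7 cells grown in Eagle's MEM with 10% FBS, 1% penicillin/streptomycin, 0.1 mM non-essential amino acids, 10 μg/mL insulin and 1 mM sodium pyruvate at 37 °C, 5% CO2. Trypsin/EDTA-harvested cells were seeded at 6 × 10^4 cells/mL and incubated overnight. Test compound (1–30 μM, or a fixed 30 μM screen against doxorubicin) was applied for 48 h. MTT 0.5 mg/mL for 4 h, DMSO, A570; % inhibition and IC50.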
A general note: Tetrazolium assays rely on reduction of a dye to a coloured formazan, in cell work by metabolically active cells.

Regarding “4-{[(3-{(E)-[(4-Hydroxy-3-methoxyphenyl)methylidene]amino}-6-(2,3-dichlorophenyl)-1,2,4-triazin-5-yl)imino]methyl}-2-methoxyphenol Zinc Chloride Coordinate Complex [4c]”, in the data set on PTZ-induced convulsions, the “average duration of seizure” value stood at 81.5 ± 1.5 s, the latency time came to 250.0 ± 10.3 s, the seizure score was determined as 14.0 ± 3.7 counts and the mortality is recorded as 0.0 counts. Moreover, the “enhancement of latency time of PTZ-induced seizures compared with the standard LTG drug” value in the data set with PTZ-induced convulsions turned out to be 18%. Also, in data set [1] (dose 10 mg/kg i.p.), the “time on Rod” value was determined as 80.0 ± 75.3 s. For the same substance, the “time on Rod” value in data set [1] (dose 30 mg/kg i.p.) was determined as 50.6 ± 42.5 s. Also, the “time on Rod” value in data set [1] (dose 50 mg/kg i.p.) stood at 30.65 ± 25.7 s. Further, in the data set on MCF-7 cell line, the “IC50 ± SD” value was “inactive” and the “% inhibition/stimulation” value was 0.00%.

Consider “(1E,2Z)-N-[6-(2,3-Dichlorophenyl)-5-{(E)-[(2E)-3-phenylprop-2-en-1-ylidene]amino}-1,2,4-triazin-3-yl]prop-2-en-1-imine Copper Acetate Coordinate Complex [5a]”, for which, in the data set with PTZ-induced convulsions, the “average duration of seizure” value turned out to be 81.5 ± 2.1 s, the latency time is 170.0 ± 45.2 s, the seizure score was 11.0 ± 1.9 counts and the mortality turned out to be 0.0 counts. In addition, the “time on Rod” value in data set [1] (dose 10 mg/kg i.p.) worked out at 76.7 ± 19.7 s. Moreover, the “time on Rod” value in data set [1] (dose 30 mg/kg i.p.) amounted to 55.9 ± 12.9 s. In addition, the “time on Rod” value in data set [1] (dose 50 mg/kg i.p.) worked out at 40.9 ± 10.7 s. Further, in the data set with MCF-7 cell line, the “IC50 ± SD” value was “inactive” and the “% inhibition/stimulation” value came out at 0.00%.

Regarding “(1E,2Z)-N-[6-(2,3-Dichlorophenyl)-5-{(E)-[(2E)-3-phenylprop-2-en-1-ylidene]amino}-1,2,4-triazin-3-yl]prop-2-en-1-imine Dibutyl Tin Dichloride Coordinate Complex of L1 [7a]”, in the data set on PTZ-induced convulsions, the “average duration of seizure” value stood at 110 ± 14.1 s, the latency time was 220.0 ± 72.7 s, the seizure score is reported as 12.0 ± 1.2 counts and the mortality turned out to be 0.0 counts. The “enhancement of latency time of PTZ-induced seizures compared with the standard LTG drug” value with PTZ-induced convulsions amounted to 4%. In addition, in data set [1] (dose 10 mg/kg i.p.), the “time on Rod” value is 155.0 ± 97.5 s. Also, the “time on Rod” value in data set [1] (dose 30 mg/kg i.p.) was determined as 130.6 ± 92.4 s. Besides, the “time on Rod” value in data set [1] (dose 50 mg/kg i.p.) was 100.4 ± 87.7 s. In the data set with MCF-7 cell line, the “IC50 ± SD” value is “inactive” and the “% inhibition/stimulation” value is given as 0.00%.

Turning to “(1E,2Z)-N-[6-(2,3-Dichlorophenyl)-5-{(E)-[(2E)-3-phenylprop-2-en-1-ylidene]amino}-1,2,4-triazin-3-yl]prop-2-en-1-imine Silver Nitrate Coordinate Complex [6a]”, in the data set with PTZ-induced convulsions, the “average duration of seizure” value is 105 ± 7.1 s, the latency time was determined as 180.0 ± 75.9 s, the seizure score turned out to be 11.0 ± 2.3 counts and the mortality was found to be 1 counts. Further, the “protection against PTZ-induced convulsions” value in the data set with PTZ-induced convulsions (dose of 5 mg/kg) was found to be 90%. Further, in data set [1] (dose 10 mg/kg i.p.), the “time on Rod” value came out at 141.7 ± 102.5 s. In data set [1] (dose 30 mg/kg i.p.), the “time on Rod” value was determined as 120.0 ± 98.7 s. Further, in data set [1] (dose 50 mg/kg i.p.), the “time on Rod” value stood at 75.8 ± 20.3 s. Also, in the data set with MCF-7 cell line, the “IC50 ± SD” value is “inactive” and the “% inhibition/stimulation” value came to 0.00%.

In the case of “(1E,2Z)-N-[6-(2,3-Dichlorophenyl)-5-{(E)-[(2E)-3-phenylprop-2-en-1-ylidene]amino}-1,2,4-triazin-3-yl]prop-2-en-1-imine Zinc Chloride Coordinate Complex [4a]”, in the data set on PTZ-induced convulsions, the “average duration of seizure” value was 86.5 ± 5.0 s, the latency time came out at 145.0 ± 23.4 s, the seizure score amounted to 15.0 ± 4.9 counts and the mortality is reported as 0.0 counts. Besides, the “time on Rod” value in data set [1] (dose 10 mg/kg i.p.) is 66.7 ± 15.1 s. Also, in data set [1] (dose 30 mg/kg i.p.), the “time on Rod” value came out at 45.4 ± 10.3 s. Besides, the “time on Rod” value in data set [1] (dose 50 mg/kg i.p.) was 30.6 ± 4.2 s. Besides, in the data set on MCF-7 cell line, the “IC50 ± SD” value is “inactive” and the “% inhibition/stimulation” value came out at 0.00%.
